Reference: ChEMBL document CHEMBL1156875, “Anti-influenza drug discovery: structure-activity relationship and mechanistic insight into novel angelicin derivatives” (J Med Chem, 2010)

Tests used:
Influenza A virus = assay: Antiviral activity against human influenza A virus A/WSN/33 (H1N1) in MDCK cells assessed as reduction of virus-induced cytopathic effect; format: functional, organism-based; conditions: A/WSN/1933(H1N1)
Summary of the method: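 MDCK cells (1.1 × 10^5 cells/mL in DMEM + 10% FBS) grown 24-30 h at 37 C to about 90% confluency. Virus (100 TCID50) premixed with serially diluted compound, adsorbed 1 h at 37 C. Overlay of serum-free DMEM with trypsin 2.5 μg/mL and 0.1% DMSO, then 72 h at 37 C. Formaldehyde fixation, crystal violet stain, A570. IC50 = 50% CPE reduction versus virus control. Triplicate, at least two runs.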

[1] = Cytotoxicity against MDCK cells after 72 hrs; format: cell-based, Canis lupus familiaris; conditions: dog
Summary of the method: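 Uninfected MDCK monolayers (seeded at 1.1 × 10^5 cells/mL, grown 24-30 h to about 90% confluency) exposed to graded compound concentrations for 72 h at 37 C. Read by formaldehyde fixation, 0.1% crystal violet staining and absorbance at 570 nm. CC50 = concentration reducing viability to 50% of control. Triplicate, repeated at least twice.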

## Cc1cc(=O)oc2c1ccc1oc(C(=O)c3ccccc3)c(-c3cccc(Cl)c3)c12
Influenza A virus
  IC50: 1.41 µM
[1]
  CC50 at 72 h: > 25 µM

## O=C(c1ccccc1)c1oc2ccc3ccccc3c2c1-c1ccccc1
Influenza A virus
  IC50: > 25 µM
[1]
  CC50 at 72 h: > 25 µM

## Cc1cc2ccc3oc(C(=O)c4ccccc4)c(-c4ccccc4)c3c2oc1=O
Influenza A virus
  IC50: 2.79 µM
[1]
  CC50 at 72 h: > 25 µM

## Cc1cc(=O)oc2c1ccc1oc(C(=O)c3cccc(OCCO)c3)c(-c3ccccc3)c12
Influenza A virus
  IC50: 6.09 µM
[1]
  CC50 at 72 h: > 25 µM

## O=C(c1ccccc1)c1oc2ccc3c4c(c(=O)oc3c2c1-c1ccccc1)CCCC4
Influenza A virus
  IC50: > 25 µM
[1]
  CC50 at 72 h: > 25 µM

## Cc1cc2oc(C(=O)c3ccccc3)c(-c3ccccc3)c2c2oc(=O)ccc12
Influenza A virus
  IC50: 7.76 µM
[1]
  CC50 at 72 h: > 25 µM

## Cc1cc(=O)oc2c1ccc1oc(C(=O)c3ccc([N+](=O)[O-])cc3)c(-c3ccccc3)c12
Influenza A virus
  IC50: > 6.25 µM

## Cc1ccc(C(=O)c2oc3ccc4c(C)cc(=O)oc4c3c2-c2ccccc2)cc1
Influenza A virus
  IC50: 0.87 µM
[1]
  CC50 at 72 h: > 25 µM

## Cc1cc(=O)oc2c1ccc1oc(C(=O)c3ccccc3)c(-c3ccc(Cl)cc3)c12
Influenza A virus
  IC50: 3.92 µM
[1]
  CC50 at 72 h: > 25 µM

## Cc1cc(=O)oc2c1ccc1oc(C(=O)c3ccccc3)c(-c3ccccc3Br)c12
Influenza A virus
  IC50: 0.73 µM
[1]
  CC50 at 72 h: > 25 µM

## Cc1cc(=O)oc2c1ccc1oc(C(=O)c3ccco3)c(-c3ccccc3)c12
Influenza A virus
  IC50: 0.41 µM
[1]
  CC50 at 72 h: > 25 µM

## Cc1cc(=O)oc2c1ccc1oc(Cc3ccccc3)c(-c3ccccc3)c12
Influenza A virus
  IC50: 0.63 µM
[1]
  CC50 at 72 h: > 25 µM

## Cc1cc(=O)oc2c1ccc1oc(C(=O)c3cccc([N+](=O)[O-])c3)c(-c3ccccc3)c12
Influenza A virus
  IC50: 1.71 µM
[1]
  CC50 at 72 h: > 25 µM

## Cc1cc(=O)oc2c1ccc1oc(C(=O)c3ccccc3)c(-c3ccccc3)c12
Influenza A virus
  IC50: 0.14 µM
[1]
  CC50 at 72 h: > 25 µM

## Cc1cccc(C(=O)c2oc3ccc4c(C)cc(=O)oc4c3c2-c2ccccc2)c1
Influenza A virus
  IC50: 0.26 µM
[1]
  CC50 at 72 h: > 25 µM

## Cc1cc(=O)oc2c1ccc1oc(C(=O)c3ccccc3)cc12
Influenza A virus
  IC50: 2.43 µM
[1]
  CC50 at 72 h: > 25 µM

## COc1ccc(C(=O)c2oc3ccc4c(C)cc(=O)oc4c3c2-c2ccccc2)cc1
Influenza A virus
  IC50: 1.67 µM
[1]
  CC50 at 72 h: > 25 µM

## CC(=O)c1oc2ccc3c(C)cc(=O)oc3c2c1-c1ccccc1
Influenza A virus
  IC50: > 25 µM
[1]
  CC50 at 72 h: > 25 µM

## CCCCOc1cccc(C(=O)c2oc3ccc4c(C)cc(=O)oc4c3c2-c2ccccc2)c1
Influenza A virus
  IC50: 0.08 µM
[1]
  CC50 at 72 h: > 25 µM

## Cc1cc(=O)oc2c1ccc1oc(C(=O)c3cccc(F)c3)c(-c3ccccc3)c12
Influenza A virus
  IC50: 0.29 µM
[1]
  CC50 at 72 h: > 25 µM

## Cc1cc(=O)oc2c1ccc1oc(C(=O)c3ccc(Cl)cc3)c(-c3ccccc3)c12
Influenza A virus
  IC50: 22.3 µM
[1]
  CC50 at 72 h: > 25 µM

## CCCCCCCCOc1cccc(C(=O)c2oc3ccc4c(C)cc(=O)oc4c3c2-c2ccccc2)c1
Influenza A virus
  IC50: 7.97 µM
[1]
  CC50 at 72 h: > 25 µM

## Cc1cc(=O)oc2c1ccc1oc(-c3ccccc3)c(-c3ccccc3)c12
Influenza A virus
  IC50: > 25 µM
[1]
  CC50 at 72 h: > 25 µM

## Cc1cc(=O)oc2c1ccc1oc(C(=O)c3cccc(Cl)c3)c(-c3ccccc3)c12
Influenza A virus
  IC50: 0.26 µM
[1]
  CC50 at 72 h: > 25 µM

## Cc1cc(=O)oc2c1ccc1oc(C(=O)c3ccccc3)c(C)c12
Influenza A virus
  IC50: 4.51 µM
[1]
  CC50 at 72 h: > 25 µM

## Cc1cc(=O)oc2c1ccc1oc(C(O)c3ccccc3)c(-c3ccccc3)c12 (configuration not stated)
Influenza A virus
  IC50: 0.32 µM
[1]
  CC50 at 72 h: > 25 µM

## Cc1cc(=O)oc2c1ccc1oc(C(=O)c3ccccc3)c(-c3cccc(Br)c3)c12
Influenza A virus
  IC50: 0.08 µM
[1]
  CC50 at 72 h: > 25 µM

## Cc1cc(=O)oc2c1ccc1oc(C(=O)c3ccccn3)c(-c3ccccc3)c12
Influenza A virus
  IC50: 0.61 µM

## Cc1cc(=O)oc2c1ccc1oc(C(=O)c3ccccc3)c(-c3cccc(C#N)c3)c12
Influenza A virus
  IC50: 0.53 µM
[1]
  CC50 at 72 h: > 25 µM

## Cc1ccccc1C(=O)c1oc2ccc3c(C)cc(=O)oc3c2c1-c1ccccc1
Influenza A virus
  IC50: 6.62 µM
[1]
  CC50 at 72 h: > 25 µM

## CCOc1cccc(C(=O)c2oc3ccc4c(C)cc(=O)oc4c3c2-c2ccccc2)c1
Influenza A virus
  IC50: 0.12 µM
[1]
  CC50 at 72 h: > 25 µM

## Cc1ccc(-c2c(C(=O)c3ccccc3)oc3ccc4c(C)cc(=O)oc4c23)cc1
Influenza A virus
  IC50: 0.82 µM
[1]
  CC50 at 72 h: > 25 µM

## CCCOc1cccc(C(=O)c2oc3ccc4c(C)cc(=O)oc4c3c2-c2ccccc2)c1
Influenza A virus
  IC50: 0.15 µM
[1]
  CC50 at 72 h: > 25 µM

## COc1ccc(-c2c(C(=O)c3ccccc3)oc3ccc4c(C)cc(=O)oc4c23)cc1
Influenza A virus
  IC50: 10.1 µM
[1]
  CC50 at 72 h: > 25 µM

## Cc1cc(=O)oc2c1ccc1oc(C(=O)c3cccc(OCCCO)c3)c(-c3ccccc3)c12
Influenza A virus
  IC50: 2.65 µM
[1]
  CC50 at 72 h: > 25 µM

## CCCc1cc(=O)oc2c1ccc1oc(C(=O)c3ccccc3)c(-c3ccccc3)c12
Influenza A virus
  IC50: 0.47 µM
[1]
  CC50 at 72 h: > 25 µM

## COc1cccc(C(=O)c2oc3ccc4c(C)cc(=O)oc4c3c2-c2ccccc2)c1
Influenza A virus
  IC50: 0.11 µM
[1]
  CC50 at 72 h: > 25 µM

## CCc1cc(=O)oc2c1ccc1oc(C(=O)c3ccccc3)c(-c3ccccc3)c12
Influenza A virus
  IC50: 0.24 µM
[1]
  CC50 at 72 h: > 25 µM

## Cc1cc(=O)oc2c1ccc1sc(C(=O)c3ccccc3)c(-c3ccccc3)c12
Influenza A virus
  IC50: 0.72 µM
[1]
  CC50 at 72 h: > 25 µM

## COc1ccccc1C(=O)c1oc2ccc3c(C)cc(=O)oc3c2c1-c1ccccc1
Influenza A virus
  IC50: 0.64 µM
[1]
  CC50 at 72 h: > 25 µM

## CCCc1c(C(=O)c2ccccc2)oc2ccc3c(C)cc(=O)oc3c12
Influenza A virus
  IC50: 0.29 µM
[1]
  CC50 at 72 h: > 25 µM

## Cc1cccc(-c2c(C(=O)c3ccccc3)oc3ccc4c(C)cc(=O)oc4c23)c1
Influenza A virus
  IC50: 0.1 µM
[1]
  CC50 at 72 h: > 25 µM

## O=C(c1ccccc1)c1oc2ccc3c(-c4ccccc4)cc(=O)oc3c2c1-c1ccccc1
Influenza A virus
  IC50: > 25 µM
[1]
  CC50 at 72 h: > 25 µM

## Cc1cc(=O)oc2c1ccc1oc(C(=O)c3cccc(O)c3)c(-c3ccccc3)c12
Influenza A virus
  IC50: 0.72 µM
[1]
  CC50 at 72 h: > 25 µM

## CCCCCOc1cccc(C(=O)c2oc3ccc4c(C)cc(=O)oc4c3c2-c2ccccc2)c1
Influenza A virus
  IC50: 0.14 µM
[1]
  CC50 at 72 h: > 25 µM

## Cc1cc(=O)oc2c1ccc1oc(C(=O)c3ccsc3)c(-c3ccccc3)c12
Influenza A virus
  IC50: 0.15 µM
[1]
  CC50 at 72 h: > 25 µM

## Cc1cc(=O)oc2c1ccc1oc(C(=O)c3ccccc3)c(-c3cccc([N+](=O)[O-])c3)c12
Influenza A virus
  IC50: 0.25 µM
[1]
  CC50 at 72 h: > 25 µM

## C/C=C/C(=O)Oc1cccc2oc(C(=O)c3ccccc3)c(-c3ccccc3)c12
Influenza A virus
  IC50: 20.8 µM
[1]
  CC50 at 72 h: > 25 µM

## COc1cccc(C(=O)c2oc3ccc4c(C)cc(=O)oc4c3c2-c2cccc(Br)c2)c1
Influenza A virus
  IC50: 0.09 µM
[1]
  CC50 at 72 h: > 25 µM

## Cc1cc(=O)oc2c1ccc1oc(C(=O)c3ccccc3)c(-c3cc(Br)cc(Br)c3)c12
Influenza A virus
  IC50: 0.1 µM
[1]
  CC50 at 72 h: > 25 µM

## Cc1cc(=O)oc2c1ccc1oc(C(=O)c3ccccc3)c(-c3ccc4ccccc4c3)c12
Influenza A virus
  IC50: 1.91 µM
[1]
  CC50 at 72 h: > 25 µM

## Cc1cc(=O)oc2c1ccc1oc(C(=O)c3cccs3)c(-c3cccc(Br)c3)c12
Influenza A virus
  IC50: 0.06 µM
[1]
  CC50 at 72 h: > 25 µM

## Cc1cc(=O)oc2c1ccc1oc(C(=O)c3ccccc3)c(-c3cccs3)c12
Influenza A virus
  IC50: 0.15 µM
[1]
  CC50 at 72 h: > 25 µM

## Cc1cc(=O)oc2c1ccc1occ(-c3ccccc3)c12
Influenza A virus
  IC50: > 25 µM
[1]
  CC50 at 72 h: > 25 µM

## Cc1c(C)c2ccc3oc(C(=O)c4ccccc4)c(-c4ccccc4)c3c2oc1=O
Influenza A virus
  IC50: 0.29 µM
[1]
  CC50 at 72 h: > 25 µM

## CCCCCCCCCCc1c(C(=O)c2ccccc2)oc2ccc3c(C)cc(=O)oc3c12
Influenza A virus
  IC50: > 25 µM
[1]
  CC50 at 72 h: > 25 µM

## O=C(c1ccccc1)c1oc2ccccc2c1-c1ccccc1
Influenza A virus
  IC50: > 25 µM
[1]
  CC50 at 72 h: 5.27 µM

## Cc1cc(=O)oc2c1ccc1oc(C(=O)c3ccccc3)c(-c3ccco3)c12
Influenza A virus
  IC50: 0.65 µM
[1]
  CC50 at 72 h: > 25 µM

## Cc1cc(=O)oc2c1ccc1oc(C(=O)c3cccc(OCCN(C)C)c3)c(-c3ccccc3)c12
Influenza A virus
  IC50: 5.28 µM
[1]
  CC50 at 72 h: 17.7 µM

## Cc1cc(=O)oc2c1ccc1oc(C(=O)c3ccccc3)c(-c3ccc([N+](=O)[O-])cc3)c12
Influenza A virus
  IC50: 0.76 µM
[1]
  CC50 at 72 h: > 25 µM

## CCCCCCc1c(C(=O)c2ccccc2)oc2ccc3c(C)cc(=O)oc3c12
Influenza A virus
  IC50: 0.65 µM
[1]
  CC50 at 72 h: > 25 µM

## Cc1cc(=O)oc2c1ccc1oc(C(=O)c3ccccc3)c(-c3ccc(Br)cc3)c12
Influenza A virus
  IC50: 0.46 µM
[1]
  CC50 at 72 h: > 25 µM
